Rows were chosen to be rich in hits. Some 2.9% of all compounds tested hit in one or more screens of this group.
SIAE inh: human SIAE inhibition, primary screen. SIAE FP-Rh probe binding, fluorescence polarization. Q9HAT2. hit rate 0.69% among 370,000. inhibition, % at 9.66 µM;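 active means inhibition above a cutoff: mean of compounds within the control limits plus 3 SD of those, cut at about 17% in these data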;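 further: 0% = plate median of compound wells and 100% = probe without SIAE protein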
PAD4 FP inh: PAD4 (human) enzyme inhibition; recombinant PAD4, RCA probe fluorescence polarization; inhibition, % at 6.36 µM; hit rate 0.41% among 330,000;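 active means percent inhibition above a cutoff equal to the mean of all tested compounds plus 3 SD, cut at about 15% in these data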;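 further: 0% = PAD4 with RCA probe and DMSO and 100% = probe without PAD4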
ABHD4 inh: ABHD4 (mouse) inhibition, primary FP screen; Q8VD66; purified mABHD4, FP-Rh probe fluorescence polarization; inhibition, % at 8.92 µM; hit rate 0.54% among 370,000; AID 720543;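 active means inhibition exceeding the mean over every tested compound plus 3 SD, cut at about 30% in these data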;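 further: 0% = plate median of compound wells and 100% = S159A mutant with DMSO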
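Assay system: Wild-type mouse ABHD4 protein | Medium: HEPES pH 7.0 buffer, 150 mM NaCl, 0.01% Pluronic F-127 | Incubation: Enzyme–compound pre-incubation 45 min, then probe 60 min, both 25 °C | Technique: Fluorescence polarization with parallel and perpendicular emission, 525/598 nm | Evaluation: % inhibition of FP-Rh probe binding versus controls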
TCR-CD3 inh: blocks the human TCR-CD3 interaction. hit rate 0.37% among 360,000. inhibition, % at 9.4 µM. TAMRA-labeled TCR probe fluorescence, biochemical; in the data active means inhibition above about 19%;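 further: recombinant mutant TCR 2C K166C tagged with TAMRA read by polarization; 0% = receptor in buffer alone and 100% = receptor with positive control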
PRMT1 FP inh: blocks human protein arginine methyltransferase 1; recombinant PRMT1, activity-based probe fluorescence polarization; inhibition, % at 2.79 µM; hit rate 1.3% among 370,000; AID 652257;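 active means inhibition above about 21% made by adding two undisclosed values, limit read from the data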
HTRA1 inh: blocks human HTRA1 serine peptidase; Q92743; recombinant HTRA1, FP-rhodamine activity-based probe, fluorescence polarization; inhibition, % at 5.96 µM; hit rate 0.5% among 340,000; in the data active means inhibition above about 36%;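 further: 0% = enzyme with DMSO and 100% = wells lacking enzyme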
Target sequence (Q92743 whole entry, looked up): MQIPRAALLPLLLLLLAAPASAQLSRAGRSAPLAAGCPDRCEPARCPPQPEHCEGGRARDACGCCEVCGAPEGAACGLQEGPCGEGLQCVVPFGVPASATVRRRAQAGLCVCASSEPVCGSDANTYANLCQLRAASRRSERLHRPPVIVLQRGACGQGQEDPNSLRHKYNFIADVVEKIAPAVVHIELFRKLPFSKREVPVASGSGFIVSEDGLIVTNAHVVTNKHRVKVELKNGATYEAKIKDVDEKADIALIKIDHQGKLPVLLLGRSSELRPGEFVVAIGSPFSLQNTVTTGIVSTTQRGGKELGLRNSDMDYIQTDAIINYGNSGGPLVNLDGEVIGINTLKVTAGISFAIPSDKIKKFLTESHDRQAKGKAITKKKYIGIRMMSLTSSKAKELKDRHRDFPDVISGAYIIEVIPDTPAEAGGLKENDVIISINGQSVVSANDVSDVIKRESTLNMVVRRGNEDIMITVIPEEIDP
HTRA1 conf: HTRA1 (human) inhibition, confirmation. shares compounds with HTRA1 inh. recombinant HTRA1, FP-rhodamine activity-based probe, fluorescence polarization. inhibition, % at 5.96 µM. hit rate 66% among 1,600;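 active means mean inhibition over three repeats above a set limit taken from the earlier primary screen, cut at about 37% in these data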;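 further: 0% = HTRA1 with DMSO and 100% = wells lacking HTRA1; inhibitors block probe binding so polarization drops and inhibition rises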
Starred values were filed as active, the others as inactive; nt = no result given.

SMILES	SIAE inh	PAD4 FP inh	ABHD4 inh	TCR-CD3 inh	PRMT1 FP inh	HTRA1 inh	HTRA1 conf
O=C(CSc1nc2nn(-c3ccccc3)c(=O)c-2c2n1CCCCC2)c1ccc(O)c(O)c1	nt	-2	nt	nt	nt	74*	97*
CCOC(=O)[C@]12CCCC3=C1N(CCC3)C(=O)[C@@H](CC(=O)N1CCN(C(=O)C3CC3)CC1)C2	-4	nt	3	nt	-1	nt	nt
Fc1ccc(NC(=S)NNc2ncc(C(F)(F)F)cc2Cl)c(F)c1	5	-6	7	11	-5	46*	69*
CCN(CC)C(=O)CC[C@H]1CC[C@]2(CCCN(CC3CC3)C2)O1	0	nt	4	nt	2	nt	nt
C=CCN1C=C2C(=O)C(C)(OC(=O)CCC(=O)OC)C(=O)C(Br)=C2C=C1c1ccc(OC)cc1 (stereo not given)	nt	-6	nt	nt	nt	63*	43*
Nc1cc(OCC(F)(F)F)cc([N+](=O)[O-])c1	-1	1	8	10	-1	-3	nt
COc1ccc(/C(C)=N/NC(=O)Cc2cc(=O)[nH][nH]2)cc1OC	13	nt	10	nt	-5	nt	nt
Cc1ccc(O)c(C(C)c2c[nH]c3ccccc23)c1 (stereo not given)	-3	nt	-12	nt	4	nt	nt
CCCCC(CC)CN=C(N)NC(N)=NCCCCCCN=C(N)NC(N)=NCC(CC)CCCC (stereo not given)	nt	1	nt	nt	nt	55*	93*
O=C(COC(=O)c1nc(Cl)ccc1Cl)Nc1ncc(Cl)cc1Cl	8	1	-2	0	2	63*	6
C[C@@H]1CCCN1c1cccc2c1S(=O)(=O)N1CC[C@@H](C1)O2	7	nt	11	nt	7	nt	nt
CCC(C)Nc1ccc(NC(C)CC)cc1 (stereo not given)	nt	-5	nt	nt	nt	67*	75*
Cc1cccc(S(=O)(=O)Nc2cccc3c2C(=O)c2ccccc2-3)c1	-5	0	-10	1	-4	-12	nt
FC(F)(F)c1cnc(NNC(=S)Nc2ccc(Cl)cc2)c(Cl)c1	8	-4	14	-2	-2	49*	54*
Cc1ccc(-c2cc(C(=O)N3CCN(C(=O)c4ccco4)CC3)[nH]n2)c(C)c1	-5	-6	-8	-7	-3	7	nt
COc1ccc(C(=O)CSc2nnc(-c3cccnc3)n2-c2ccc(C)cc2)cc1	9	nt	3	nt	1	nt	nt
O=C1N(CCCO)CCC12CCCCC2	-1	nt	4	nt	1	nt	nt
Cc1cccc(NC(=S)NNC(=O)COc2ccc(Cl)cc2Cl)c1	4	1	-11	4	17	-2	nt
Cc1cc(N=Nc2ccccc2)c(NCC(O)C(O)C(O)CO)cc1C (stereo not given)	4	-5	14	-7	6	45*	39*
CC(C)(C)c1ccc(O)c(N=Cc2cc(Br)ccc2O)c1	8	-3	18	9	21*	41*	42*
Cc1cccc(NC(=O)C2CCN(c3nnc(-n4cccc4)s3)CC2)c1C	2	nt	1	nt	-4	nt	nt
COc1ccc(-n2c(C)cc(-c3csc(N)n3)c2C)cc1	14	-5	21	-5	2	39*	32
CCOC(=O)c1[nH]c2ccc(Br)cc2c1NC(=O)CCN1CCOCC1	-3	-6	-12	-3	6	5	nt
CCCn1c(CNc2ccccc2O)nc2ccccc21	6	5	27	-5	5	44*	59*
CCCCCCCCCCCCC/C=C/[C@@H](O)[C@@H](N)CO	-1	2	20	10	-5	38*	67*
SMILES	SIAE inh	PAD4 FP inh	ABHD4 inh	TCR-CD3 inh	PRMT1 FP inh	HTRA1 inh	HTRA1 conf
Cc1cc2ccccc2n1CCNC(=O)C1CCCCC1	-6	1	12	16	-2	36*	1
Clc1ccc2nc(-c3ccc(Cl)nc3)[nH]c2c1	-13	-4	-12	0	-2	-20	nt
Cc1nc(CNC(=O)CC2C(=O)NCCN2Cc2cccc(Oc3ccccc3)c2)cs1 (stereo not given)	7	-5	-5	-5	3	44*	-14
CN(C)c1nc(-c2ccccn2)nnc1-c1ccccc1	2	-6	2	-3	-4	52*	57*
COc1ccc(CCNC(=O)CC2C(=O)NCCN2CC(C)(C)C)cc1 (stereo not given)	4	-4	0	5	-1	1	nt
O=C(/C=C/c1ccco1)Oc1cc(Br)cc(/C=N/NC(=O)c2ccccc2O)c1	3	1	15	12	10	84*	143*
O=C(NCCc1ccc(O)c(O)c1)C1COc2ccccc2O1 (stereo not given)	5	-5	28	5	13	40*	61*
C[C@H](NS(=O)(=O)c1ccc(Cl)cc1)C(=O)OCC(=O)c1ccc[nH]1	-3	-7	-5	-6	8	38*	-1
CN=c1scc(-c2ccc(F)cc2)n1/N=C/c1ccc(O)c(O)c1	6	nt	33*	5	5	64*	69*
COC(=O)CCC(=O)OC1(C)C(=O)C2=CN(c3ccc(OC)cc3)C(c3ccc(OC)cc3)=CC2=C(Br)C1=O (stereo not given)	nt	-28	nt	nt	nt	53*	63*
CN(C)c1ccc(NC(=O)CSCc2nc3c(nnn3Cc3ccc(F)cc3)c(=O)[nH]2)cc1	nt	3	nt	nt	nt	38*	2
CCOC(=O)C(C)/C(C)=N/NC(=O)c1cc2ccccc2cc1O (stereo not given)	14	3	18	1	-1	43*	28
Cc1ccc(-c2c(C#N)c(N)nc3c2CCCC3)o1	-7	5	-2	5	-3	-2	nt
COCc1cc(C)nc(SCC(=O)c2ccc(O)c(O)c2)c1C#N	3	0	17	4	6	61*	50*
CCCCC1=CC2=CC(=O)C(C)(OC(=O)CC)C(=O)C2=CN1CCc1c[nH]c2ccccc12 (stereo not given)	6	-18	15	4	3	51*	36*
CCCCCN1CCCCC(NC(=O)CSc2ccccc2)C1=O (stereo not given)	-3	nt	-3	nt	1	nt	nt
CC1(C)CCCN(C(=O)c2ccc3c(c2NCCO)C(=O)c2ccccc2C3=O)C1	6	-9	5	-17	-1	42*	39*
COC(=O)C1=C(C)N(C)C(=NCc2ccc3c(c2)OCO3)NC1c1ccc(Cl)cc1 (stereo not given)	6	nt	0	-1	-2	nt	nt
CN1Cc2nnn(Cc3ccccc3)c2-c2ccccc2S1(=O)=O	5	nt	2	nt	1	nt	nt
